Experimental data reported in ChEMBL document CHEMBL4732185, “Synthesis, biological evaluation and structure-activity relationship of novel dichloroacetophenones targeting pyruvate dehydrogenase kinases with potent anticancer activity” (Eur J Med Chem, 2021).
Activity calls are given as the source filed them. No cut-off for these calls is given here.

Key:
[1] = Inhibition of PDK (unknown origin) using RYHGHSMSDP as substrate after 30 mins by Kinase-Glo luminescent assay; design: species or system Homo sapiens
HCT-116 = experiment: Antiproliferative activity against human HCT-116 cells assessed as growth inhibition after 72 hrs by MTT assay; type: functional, cell-based
Procedure, shortened: (§1)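 MTT viability assay. Cancer lines seeded at 3000–6000 cells/well and L02 at 7000 cells/well, cultured overnight, then exposed to a full dose range for 72 h. MTT (0.5 mg/mL) added for 4 h, supernatant removed, formazan dissolved in DMSO, absorbance read at 570 nm. IC50 taken as the mean of three independent experiments. Cells grown in DMEM + 10% FBS, 37 °C, 5% CO2.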

MCF7 [2] = experiment: Antiproliferative activity against human MCF7 cells assessed as growth inhibition after 72 hrs by MTT assay; type: functional, cell-based; procedure, shortened: as §1
Homo sapiens [3] = species: Homo sapiens; experiment: Inhibition of PDK (unknown origin) using RYHGHSMSDP as substrate at 80 uM after 30 mins by Kinase-Glo luminescent assay
L02 = experiment: Cytotoxicity against human L02 cells assessed as reduction in cell viability after 72 hrs by MTT assay; type: cell-based; procedure, shortened: as §1
MCF7 [4] = experiment: Antiproliferative activity against human MCF7 cells assessed as growth inhibition at 10 uM after 72 hrs by MTT assay relative to control; type: functional; conditions: for inhibition of growth at 10 µM: read-out: GI
Procedure, shortened: (§2)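 Single-concentration MTT screen on MCF-7 and A549 cells grown in DMEM + 10% FBS. Cells at 3000–6000/well, cultured overnight, then given compound in buffer with 1% DMSO for 72 h. MTT (0.5 mg/mL) added for 4 h, formazan dissolved in DMSO, A570 read. Percent inhibition reported as the average ± S.D. of three independent measurements.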

A-375 [5] = experiment: Antiproliferative activity against human A375 cells assessed as growth inhibition after 72 hrs by MTT assay; type: functional, cell-based; procedure, shortened: as §1
A549 [6] = experiment: Antiproliferative activity against human A549 cells assessed as growth inhibition after 72 hrs by MTT assay; type: functional, cell-based; procedure, shortened: as §1
A549 [7] = experiment: Antiproliferative activity against human A549 cells assessed as growth inhibition at 10 uM after 72 hrs by MTT assay relative to control; type: functional; conditions: for inhibition of growth at 10 µM: read-out: GI; procedure, shortened: as §2
MCF7 [8] = experiment: Antiproliferative activity against human MCF7 cells assessed as growth inhibition at 1 uM after 72 hrs by MTT assay relative to control; type: functional; conditions: for inhibition of growth at 1 µM: read-out: GI; procedure, shortened: as §2
SH-SY5Y = experiment: Antiproliferative activity against human SHSY-5Y cells assessed as growth inhibition after 72 hrs by MTT assay; type: functional, cell-based; procedure, shortened: as §1
PC-3 = experiment: Antiproliferative activity against human PC3 cells assessed as growth inhibition after 72 hrs by MTT assay; type: functional, cell-based; procedure, shortened: as §1
A549 [9] = experiment: Antiproliferative activity against human A549 cells assessed as growth inhibition at 1 uM after 72 hrs by MTT assay relative to control; type: functional; conditions: for inhibition of growth at 1 µM: read-out: GI; procedure, shortened: as §2
A549 [10] = experiment: Antiproliferative activity against human A549 cells assessed as reduction in cell viability after 24 hrs by MTT assay; type: functional, cell-based; conditions: A549, 24 h
Homo sapiens [11] = species: Homo sapiens; experiment: Inhibition of PDK (unknown origin) using RYHGHSMSDP as substrate at 1 uM after 30 mins by Kinase-Glo luminescent assay
A-375 [12] = experiment: Induction of apoptosis in human A375 cells assessed as viable cells at 5 uM after 24 hrs by annexinV-FITC/propidium iodide staining based flow cytometric analysis (Rvb= 97.94%); type: functional; conditions: read-out: Activity
A-375 [13] = experiment: Induction of apoptosis in human A375 cells assessed as early apoptotic cells at 5 uM after 12 hrs by annexinV-FITC/propidium iodide staining based flow cytometric analysis (reference value: 0.87%); type: functional
A-375 [14] = experiment: Induction of cell cycle arrest in human A375 cells assessed as accumulation at G2 phase at 5 uM after 24 hrs by propidium iodide staining based flow cytometric analysis (reference value: 10.02%); type: functional
A-375 [15] = experiment: Induction of apoptosis in human A375 cells assessed as necrotic cells at 5 uM after 36 hrs by annexinV-FITC/propidium iodide staining based flow cytometric analysis (reference value: 1.63%); type: functional
A-375 [16] = experiment: Induction of apoptosis in human A375 cells assessed as viable cells at 5 uM after 12 hrs by annexinV-FITC/propidium iodide staining based flow cytometric analysis (reference value: 97.94%); type: functional; conditions: read-out: Activity
A-375 [17] = experiment: Induction of apoptosis in human A375 cells assessed as viable cells at 5 uM after 36 hrs by annexinV-FITC/propidium iodide staining based flow cytometric analysis (reference value: 94.15%); type: functional; conditions: read-out: Activity
A-375 [18] = experiment: Induction of apoptosis in human A375 cells assessed as late apoptotic cells at 5 uM after 36 hrs by annexinV-FITC/propidium iodide staining based flow cytometric analysis (reference value: 1.02%); type: functional
A-375 [19] = experiment: Induction of apoptosis in human A375 cells assessed as early apoptotic cells at 5 uM after 24 hrs by annexinV-FITC/propidium iodide staining based flow cytometric analysis (reference value: 0.87%); type: functional
A-375 [20] = experiment: Induction of apoptosis in human A375 cells assessed as late apoptotic cells at 5 uM after 12 hrs by annexinV-FITC/propidium iodide staining based flow cytometric analysis (reference value: 0.63%); type: functional
A-375 [21] = experiment: Inhibition of PDK in human A375 cells assessed as reduction in phosphorylation of PDC E1alpha at ser293 residues at 5 uM after 24 hrs by Western blot analysis; type: cell-based
Procedure, shortened: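 A375 cells in 6-well plates, treated 24 h. Lysed 15 min and spun 12000 rpm at 4 °C for 15 min. Protein equalized by BCA and denatured in SDS buffer at 100 °C for 8 min. Run on SDS-PAGE, transferred to nitrocellulose, blocked in 5% milk 2 h, primary antibody overnight, HRP anti-rabbit IgG 2 h, ECL detection.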

A-375 [22] = experiment: Induction of apoptosis in human A375 cells assessed as necrotic cells at 5 uM after 24 hrs by annexinV-FITC/propidium iodide staining based flow cytometric analysis (reference value: 0.56%); type: functional
A-375 [23] = experiment: Induction of cell cycle arrest in human A375 cells assessed as accumulation at S phase at 5 uM after 24 hrs by propidium iodide staining based flow cytometric analysis (reference value: 37.33%); type: functional
A-375 [24] = experiment: Induction of apoptosis in human A375 cells assessed as early apoptotic cells at 5 uM after 36 hrs by annexinV-FITC/propidium iodide staining based flow cytometric analysis (reference value: 3.2%); type: functional
A-375 [25] = experiment: Induction of cell cycle arrest in human A375 cells assessed as accumulation at G1 phase at 5 uM after 24 hrs by propidium iodide staining based flow cytometric analysis (reference value: 52.65%); type: functional
A-375 [26] = experiment: Induction of apoptosis in human A375 cells assessed as late apoptotic cells at 5 uM after 24 hrs by annexinV-FITC/propidium iodide staining based flow cytometric analysis (reference value: 0.63%); type: functional
A-375 [27] = experiment: Induction of apoptosis in human A375 cells assessed as necrotic cells at 5 uM after 12 hrs by annexinV-FITC/propidium iodide staining based flow cytometric analysis (reference value: 0.56%); type: functional
[28] = Homo sapiens, HCT-116, 72 h, read-out: IC50
[29] = Homo sapiens, MCF7, 72 h, read-out: IC50
[30] = Homo sapiens, L02, 72 h, read-out: IC50
[31] = Homo sapiens, A-375, 72 h, read-out: IC50
[32] = Homo sapiens, A549, 72 h, read-out: IC50
[33] = Homo sapiens, SH-SY5Y, 72 h, read-out: IC50
[34] = Homo sapiens, PC-3, 72 h, read-out: IC50

SMILES	EC50 [1] [µM]	IC50 (HCT-116; [28]) [µM]	IC50 (MCF7 [2]; [29]) [µM]	IC50 (L02; [30]) [µM]	inhibition of growth at 10 µM (MCF7 [4]) [%]	IC50 (A-375 [5]; [31]) [µM]	IC50 (A549 [6]; [32]) [µM]	inhibition of growth at 10 µM (A549 [7]) [%]	growth inhibition (GI) (MCF7 [8])	IC50 (SH-SY5Y; [33]) [µM]	IC50 (PC-3; [34]) [µM]	inhibition (Homo sapiens [11]) [%]	inhibition of growth at 1 µM (MCF7 [8]) [%]	inhibition of growth at 1 µM (A549 [9]) [%]	also measured
O=C(c1ccccc1)C(Cl)Cl	> 80	12.9	21.4	19.7	42.2	16.9	18.7	55.2	inactive	17.7	23.1				inhibition (Homo sapiens [3]): 36.6%; growth inhibition (GI) (A549 [9]): inactive; IC50 (A549 [10]): 15.9 µM
CN(C)C(=O)c1ccc(S(=O)(=O)c2ccc(NC(=O)[C@@](C)(O)C(F)(F)F)c(Cl)c2)cc1	0.053								inactive			98.7			IC50 (HCT-116; hct-116): Not Active; IC50 (MCF7 [2]; mcf7): Not Active; IC50 (L02; l02): Not Active; growth inhibition (GI) (MCF7 [4]): inactive; IC50 (A-375 [5]; a-375): Not Active; IC50 (A549 [6]; a549): Not Active; growth inhibition (GI) (A549 [7]): inactive; IC50 (SH-SY5Y; sh-sy5y): Not Active; IC50 (PC-3; pc-3): Not Active; growth inhibition (GI) (A549 [9]): inactive
CC(C)(C)c1ccc(Nc2ccc(C(=O)C(Cl)Cl)cc2[N+](=O)[O-])cc1	0.55	0.5	1.9	5.9	96.4	0.9	1.2	93.2		1.1	0.47	65.8	41.2	48.8	
CC(C)c1ccc(Nc2ccc(C(=O)C(Cl)Cl)cc2[N+](=O)[O-])cc1	0.34	0.7	1.21	1.5	94	0.9	0.33	97		1	0.38	80	38.6	75.2	
CC(C)(O)c1ccc(Nc2ccc(C(=O)C(Cl)Cl)cc2[N+](=O)[O-])cc1	1.49	1.5	2.98	7.8	92.8	1.8	3.1	96.3		2.3	2.34	48.8	33.9	37.9	
O=C([O-])C(Cl)Cl.[Na+] [SODIUM DICHLOROACETATE]		9800	13400	21700		20100	19500			17400	15700				
CC(C)Oc1ccc(C(=O)C(Cl)Cl)cc1[N+](=O)[O-]	0.33	6.2	7.8	16.9	73.4	4.9	3.5	98.2	inactive	5.6	8.7	72.4		18.7	viability at 5 µM (A-375 [12]): 84.2%; Activity (A-375 [13]): 2.43%; Activity (A-375 [14]): 11.01%; Activity (A-375 [15]): 2.31%; viability at 5 µM (A-375 [16]): 91.1%; viability at 5 µM (A-375 [17]): 68.9%; Activity (A-375 [18]): 18.83%; Activity (A-375 [19]): 4.71%; Activity (A-375 [20]): 2.66%; inhibition (A-375 [21]): Active; Activity (A-375 [22]): 4.29%; Activity (A-375 [23]): 30.65%; Activity (A-375 [24]): 6.6%; Activity (A-375 [25]): 58.34%; Activity (A-375 [26]): 6.83%; Activity (A-375 [27]): 3.77%
